Calls of active or inactive are those of the source. The rule behind the calls is not given here.
Columns and labels:
Format in all cases: functional
[1] = system: Radical scavenging activity; test: Antioxidant activity assessed as DPPH radical scavenging after 30 mins; set-up: concentration or dose not given beside the values
Summary of the method: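 Compound in methanol mixed 1:1 with methanolic DPPH, both 0.2 mM stocks, giving 0.1 mM each final. Shaken, left 30 min, then A517 read. % scavenging = [(Ab + As) − Am]/Ab × 100, where Ab is DPPH alone, As is compound alone and Am is the mixture. Ascorbic acid reference. Three replicates, averaged.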

Bacillus subtilis = test: Antimicrobial activity against Bacillus subtilis NCIM 2010 after 24 hrs by disk diffusion method
Summary of the method: (§1)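 Disc diffusion on nutrient agar. Plates were swabbed evenly with a standard inoculum ([…] c.f.u./ml, 0.5 McFarland). 6.25 mm filter-paper discs were dry-heat sterilized (140 °C, 1 h), soaked in test compound at 250 mcg/disc, and placed on the agar. Solvent, growth and ciprofloxacin controls were included. Plates were incubated inverted 24 h at 37 °C and inhibition zones measured.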

Staphylococcus aureus = test: Antimicrobial activity against Staphylococcus aureus NCIM 5021 after 24 hrs by disk diffusion method; summary of the method: as §1

SMILES | Activity [1] | inhibition zone (IZ) (Bacillus subtilis) | inhibition zone (IZ) (Staphylococcus aureus)
Cc1nn(C(=O)COc2ccc3c(C)cc(=O)oc3c2)c(C)c1/N=N/c1ccc(Br)cc1 | 55% | 27 mm | 12.7 mm
CC1=NN(C(=O)COc2ccc3c(C)cc(=O)oc3c2)C(=O)/C1=N/Nc1ccc(C(=O)O)cc1 | inactive | inactive | inactive
CC1=NN(C(=O)COc2ccc3c(C)cc(=O)oc3c2)C(=O)/C1=N/Nc1ccc(Cl)cc1 | 53% | 24.3 mm | 11.3 mm
CC1=NN(C(=O)COc2ccc3c(C)cc(=O)oc3c2)C(=O)/C1=N/Nc1ccc([N+](=O)[O-])cc1 | 31% | inactive | inactive
Cc1nn(C(=O)COc2ccc3c(C)cc(=O)oc3c2)c(C)c1/N=N/c1ccc(Cl)cc1 | 32% | inactive | inactive
O=C1O[C@H]([C@@H](O)CO)C(O)=C1O | 96% | inactive | inactive
Cc1ccc(/N=N/c2c(C)nn(C(=O)COc3ccc4c(C)cc(=O)oc4c3)c2C)c(C)c1 | 24% | inactive | inactive
CC1=NN(C(=O)COc2ccc3c(C)cc(=O)oc3c2)C(=O)/C1=N/Nc1ccc(C)cc1C | 57% | inactive | inactive
CC1=NN(C(=O)COc2ccc3c(C)cc(=O)oc3c2)C(=O)/C1=N/Nc1cccc([N+](=O)[O-])c1 | 69% | inactive | inactive
O=C(O)c1cn(C2CC2)c2cc(N3CCNCC3)c(F)cc2c1=O [CIPROFLOXACIN] | inactive | 33.7 mm | 30 mm
Cc1nn(C(=O)COc2ccc3c(C)cc(=O)oc3c2)c(C)c1/N=N/c1ccccc1C(=O)O | 28% | 16.7 mm | inactive
CC1=NN(C(=O)COc2ccc3c(C)cc(=O)oc3c2)C(=O)/C1=N/Nc1ccc(Br)cc1 | inactive | 14 mm | 13.7 mm
CC1=NN(C(=O)COc2ccc3c(C)cc(=O)oc3c2)C(=O)/C1=N/Nc1ccccc1C(=O)O | 20% | 26.7 mm | 12.3 mm
Cc1nn(C(=O)COc2ccc3c(C)cc(=O)oc3c2)c(C)c1/N=N/c1ccc(C(=O)O)cc1 | 32% | inactive | inactive
Cc1nn(C(=O)COc2ccc3c(C)cc(=O)oc3c2)c(C)c1/N=N/c1ccc([N+](=O)[O-])cc1 | 32% | inactive | inactive
Cc1nn(C(=O)COc2ccc3c(C)cc(=O)oc3c2)c(C)c1/N=N/c1cccc([N+](=O)[O-])c1 | 38% | inactive | inactive

From ChEMBL document CHEMBL1155338, “Antioxidant and antibacterial studies of arylazopyrazoles and arylhydrazonopyrazolones containing coumarin moiety” (2009)
